Drawing on ChEMBL document CHEMBL1240337, “Identification of proteases that regulate erythrocyte rupture by the malaria parasite Plasmodium falciparum” (Nat Chem Biol, 2008), this text covers Activity and inhibition for two molecules.

In experiment [1] the test system is Plasmodium falciparum. Put plainly: Antiplasmodial activity against Plasmodium falciparum infected in human erythrocytes assessed as blockade of parasite-mediated rupture of erythrocytes by Giemsa staining. The class given is functional, organism-based. The gist of the method:
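Giemsa-stained thin blood films were read from schizonts exposed at 36 h post invasion to 10 µM inhibitor, to assess rupture and morphology.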

Experiment [2] deals with T1, Protease, putative (Plasmodium falciparum 3D7) (UniProt Q8I1Y2).
T1 sequence (whole entry): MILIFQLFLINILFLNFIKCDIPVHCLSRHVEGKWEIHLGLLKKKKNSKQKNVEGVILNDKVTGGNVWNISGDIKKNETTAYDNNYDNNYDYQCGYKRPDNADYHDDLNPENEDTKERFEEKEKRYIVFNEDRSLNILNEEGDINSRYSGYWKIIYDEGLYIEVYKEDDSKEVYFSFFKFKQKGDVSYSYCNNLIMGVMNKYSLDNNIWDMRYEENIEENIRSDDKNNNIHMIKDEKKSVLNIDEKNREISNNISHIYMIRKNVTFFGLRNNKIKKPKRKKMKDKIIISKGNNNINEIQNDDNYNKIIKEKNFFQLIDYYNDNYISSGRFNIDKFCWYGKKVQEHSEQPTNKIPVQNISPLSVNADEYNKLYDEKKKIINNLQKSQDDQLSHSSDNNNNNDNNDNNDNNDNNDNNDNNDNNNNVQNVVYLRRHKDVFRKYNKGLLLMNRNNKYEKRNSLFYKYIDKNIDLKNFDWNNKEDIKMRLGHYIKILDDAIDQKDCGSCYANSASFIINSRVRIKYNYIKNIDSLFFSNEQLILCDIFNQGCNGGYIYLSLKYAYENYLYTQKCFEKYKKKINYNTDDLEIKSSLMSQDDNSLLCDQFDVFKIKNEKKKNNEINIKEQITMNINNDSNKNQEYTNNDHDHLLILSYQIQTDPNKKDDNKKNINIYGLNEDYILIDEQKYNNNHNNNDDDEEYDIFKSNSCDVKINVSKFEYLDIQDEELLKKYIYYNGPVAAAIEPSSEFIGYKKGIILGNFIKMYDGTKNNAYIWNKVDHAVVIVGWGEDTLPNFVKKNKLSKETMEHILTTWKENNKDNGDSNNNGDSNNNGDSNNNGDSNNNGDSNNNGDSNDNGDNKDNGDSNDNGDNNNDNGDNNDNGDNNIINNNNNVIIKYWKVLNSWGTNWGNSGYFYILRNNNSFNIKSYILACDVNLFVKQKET
Put plainly: Inhibition of Plasmodium falciparum 3D7 PFD0230c by fluorescence spectrophotometry.

Experiment [3] addresses T2, Preprocathepsin c, putative (Plasmodium falciparum 3D7) (UniProt Q8I0V1).
T2 sequence (whole entry): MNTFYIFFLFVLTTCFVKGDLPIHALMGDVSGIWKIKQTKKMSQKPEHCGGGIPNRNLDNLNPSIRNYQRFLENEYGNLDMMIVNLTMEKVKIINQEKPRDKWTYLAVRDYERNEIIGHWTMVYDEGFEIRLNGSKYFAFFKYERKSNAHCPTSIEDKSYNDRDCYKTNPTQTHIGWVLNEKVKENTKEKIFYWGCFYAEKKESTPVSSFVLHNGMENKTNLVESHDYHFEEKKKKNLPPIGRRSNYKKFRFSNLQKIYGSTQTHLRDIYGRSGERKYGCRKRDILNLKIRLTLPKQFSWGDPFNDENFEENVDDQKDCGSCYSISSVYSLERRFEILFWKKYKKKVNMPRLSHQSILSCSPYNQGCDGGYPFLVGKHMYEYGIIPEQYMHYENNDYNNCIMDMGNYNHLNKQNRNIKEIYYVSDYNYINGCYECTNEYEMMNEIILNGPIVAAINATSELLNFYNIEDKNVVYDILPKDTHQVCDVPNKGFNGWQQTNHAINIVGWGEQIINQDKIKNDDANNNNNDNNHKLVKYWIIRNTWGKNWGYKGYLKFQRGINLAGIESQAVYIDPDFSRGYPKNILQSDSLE
The experiment can be described thus: Inhibition of Plasmodium falciparum 3D7 PFL2290w by fluorescence spectrophotometry.

The source made the active and inactive calls. The rule behind the calls is not given here.

For the molecule `CCC[C@H](N)C(=O)N[C@H](/C=C/S(=O)(=O)c1ccccc1)CCc1ccccc1`, the outcome in experiment [1] was Active. The inhibition result in experiment [2] is “Active”. Also, the inhibition entry in experiment [3] was “inactive”.

Consider `C[C@H](N)C(=O)N[C@H](/C=C/S(=O)(=O)c1ccccc1)CCc1ccccc1`, for which, in experiment [1], the outcome was Active. Moreover, the inhibition result in experiment [2] was “Active”. In addition, the inhibition result in experiment [3] is “inactive”.
